What is called inhibition is the percentage by which the read-out fell short of the control. In general, half-life refers to the time in which the quantity being followed falls by half. The low end stands for rapid decline, the high end for slow decline.

Data set [1] concerns Oryctolagus cuniculus. Nature of the data set: Cardioprotective effect in New Zealand rabbit ischemia/reperfusion-induced left anterior descending coronary artery ligation myocardial infarction model assessed as ratio of area at risk to infarct area at 10 mg/kg, iv administered as bolus dose 5 min prior to reperfusion (reference value: 57.3%). The format is functional, Myocardium.

For data set [2], the species on record is Mus musculus. Description: Inhibition of Cacl2-induced mPTP opening in C57/bl6 mouse liver mitochondria assessed as reduction in mitochondrial swelling at 1 uM by spectrophotometry. In a few lines: (§1)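 Male C57/bl6 liver mitochondria at 0.5 mg/mL final in KCl/MOPS/phosphate buffer with glutamate/malate, pH 7.4; compound at 1 μM added before the mitochondria. Swelling followed as the fall in A540, read every 9 s for 10 min. Inducers: CaCl2 150 μM, FCCP 50 nM, menadione 100 μM, diamide 300 μM.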

For data set [3], the species on record is Mus musculus. Description: Inhibition of menadione-induced mPTP opening in C57/bl6 mouse liver mitochondria assessed as reduction in mitochondrial swelling at 1 uM by spectrophotometry. In outline: as §1
Data set [4] is filed under the species Mus musculus. Description: Inhibition of FCCP-induced mPTP opening in C57/bl6 mouse liver mitochondria assessed as reduction in mitochondrial swelling at 1 uM by spectrophotometry. In a few lines: as §1
For data set [5], the species on record is Mus musculus. Nature of the data set: Inhibition of diamide-induced mPTP opening in C57/bl6 mouse liver mitochondria assessed as reduction in mitochondrial swelling at 1 uM by spectrophotometry. In a few lines: as §1
Data set [6] deals with Sodium-dependent noradrenaline transporter (Homo sapiens) (UniProt P23975). Description: Displacement of antagonist radioligand from human NET at 10 uM. In outline:
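Single 10 μM concentration tested in a receptor/enzyme diversity panel, read as displacement of a target-specific radioligand.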

A short description of data set [7]: Plasma concentration in New Zealand rabbit myocardial infarction model at 5 mg/kg, iv administered as bolus dose after 5 mins by LC/MS analysis. It counts as ADME, organism-based, Oryctolagus cuniculus. Set-up: dose 5 mg/kg, route intravenous. In a few lines: (§2)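 Satellite rabbits (n = 5) given the same 5 mg/kg iv bolus. Jugular blood taken into K2EDTA predose and at 5, 15, 30, 60 and 240 min post reperfusion. Plasma precipitated with ACN/H3PO4 and analysed by UPLC-MS/MS, ESI(+), MRM mode. Eight-point calibration 2.5–1000 ng/mL, LLOQ 2.5 ng/mL. Half-life by noncompartmental analysis.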

The subject of data set [8] is Rattus norvegicus. Nature of the data set: Toxicity in WI(Glx/BRL/Han)IGS rat assessed as heart rate at 30 mg/kg, iv. It counts as organism-based. Also noted: dose 30 mg/kg, route intravenous. Particulars: in vivo. In a few lines:
(§3)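 Conscious female rats implanted with telemetry, given a single iv dose up to 30 mg/kg. Heart rate, systolic, diastolic and mean blood pressure, and body temperature recorded from at least 1 h before to about 24 h after dosing.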

Data set [9] in a line: Half life in New Zealand rabbit myocardial infarction model plasma at 5 mg/kg, iv administered as bolus dose by LC/MS analysis. The format is ADME, organism-based, Oryctolagus cuniculus. Also noted: dose 5 mg/kg, route intravenous. In a few lines: as §2
The species entered for data set [10] is Mus musculus. Nature of the data set: Inhibition of calcium-induced mPTP opening in C57/bl6 mouse liver mitochondria assessed as increase in calcium retention capacity at 0.1 to 5 uM by fluorimetry. In a few lines:
(§4)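 Male C57/bl6 liver mitochondria (0.5 mg/mL) in KCl/MOPS buffer with glutamate/malate, pH 7.4, containing 1 μM Calcium Green 5N. Compound added just before the start. CaCl2 pulses added every minute at 25 °C; extramitochondrial fluorescence (ex 505/em 535 nm) followed until mPTP opening. Dose series 0.1–5.0 μM, or given in combination with CsA; mean of three experiments.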

The species named for data set [11] is Mus musculus. Nature of the data set: Inhibition of calcium-induced mPTP opening in C57/bl6 mouse heart mitochondria assessed as increase in calcium retention capacity at 5 uM after 2 mins by fluorimetry (reference value: 80 uM). In outline: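 Excised mouse hearts on a Langendorff apparatus, perfused 2 min with Krebs-type buffer, then 2 min with 5 μM compound in 0.1% DMSO or 0.1% DMSO alone. Hearts iced, mitochondria isolated, CRC measured with Calcium Green 5N and repeated CaCl2 pulses at 25 °C. Value is absolute calcium retained; n = 6 per group.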

The subject of data set [12] is Mus musculus. Description: Increase in calcium retention capacity in C57/bl6 mouse heart mitochondria at 15 mg/kg, iv measured after 5 mins by fluorimetry (reference value: 69.8 uM). It counts as functional. In outline: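 Mice dosed 15 mg/kg iv in the tail vein. Hearts taken 5 min later and mitochondria isolated in sucrose/Tris/EGTA/0.1% BSA buffer. CRC measured with Calcium Green 5N under CaCl2 pulses added every minute at 25 °C until mPTP opening. Value is absolute calcium retained; vehicle DMSO, n = 16 vehicle, n = 6 treated.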

In data set [13] the test system is Rattus norvegicus. Nature of the data set: Toxicity in WI(Glx/BRL/Han)IGS rat assessed as systolic blood pressure at 30 mg/kg, iv. The format is organism-based, Artery. Set-up: dose 30 mg/kg, route intravenous. The note with it: in vivo. In a few lines:
as §3

Data set [14] deals with Rattus norvegicus. Description: Toxicity in WI(Glx/BRL/Han)IGS rat assessed as body temperature at 30 mg/kg, iv. It counts as organism-based. Set-up: dose 30 mg/kg, route intravenous. The note with it: in vivo. In outline: as §3
Data set [15] addresses Voltage-gated inwardly rectifying potassium channel KCNH2 (Homo sapiens, UniProt Q12809). Nature of the data set: Displacement of [3H]-astemizole from human hERG expressed in HEK293 cells at 30 uM by liquid scintillation counting. It counts as cell-based. Particulars: hek293, 30 µM. (In general: Loss of bound radioactivity is the signal in a displacement assay; it reports binding, not function.)

The test system of data set [16] is Rattus norvegicus. Nature of the data set: Toxicity in WI(Glx/BRL/Han)IGS rat assessed as diastolic blood pressure at 30 mg/kg, iv. It counts as organism-based, Artery. Set-up: dose 30 mg/kg, route intravenous. The note with it: in vivo. In a few lines: as §3
A short description of data set [17]: Plasma concentration in New Zealand rabbit myocardial infarction model at 5 mg/kg, iv administered as bolus dose after 240 mins by LC/MS analysis. The format is ADME, organism-based, Oryctolagus cuniculus. Also noted: dose 5 mg/kg, route intravenous. In a few lines:
as §2

The species named for data set [18] is Mus musculus. Description: Inhibition of calcium-induced mPTP opening in C57/bl6 mouse liver mitochondria assessed as increase in calcium retention capacity in presence of cyclosporine A by fluorimetry. In outline: as §4
The subject of data set [19] is Oryctolagus cuniculus. Nature of the data set: Cardioprotective effect in New Zealand rabbit ischemia/reperfusion-induced left anterior descending coronary artery ligation myocardial infarction model assessed as ratio of area at risk to infarct area at 5 mg/kg, iv administered as bolus dose 5 min prior to reperfusion (reference value: 57.3%). The format is functional, Myocardium.

Activity calls are given as the source filed them. No cut-off for these calls is given here.

Chain of Sodium-dependent noradrenaline transporter (Homo sapiens) (P23975 whole entry): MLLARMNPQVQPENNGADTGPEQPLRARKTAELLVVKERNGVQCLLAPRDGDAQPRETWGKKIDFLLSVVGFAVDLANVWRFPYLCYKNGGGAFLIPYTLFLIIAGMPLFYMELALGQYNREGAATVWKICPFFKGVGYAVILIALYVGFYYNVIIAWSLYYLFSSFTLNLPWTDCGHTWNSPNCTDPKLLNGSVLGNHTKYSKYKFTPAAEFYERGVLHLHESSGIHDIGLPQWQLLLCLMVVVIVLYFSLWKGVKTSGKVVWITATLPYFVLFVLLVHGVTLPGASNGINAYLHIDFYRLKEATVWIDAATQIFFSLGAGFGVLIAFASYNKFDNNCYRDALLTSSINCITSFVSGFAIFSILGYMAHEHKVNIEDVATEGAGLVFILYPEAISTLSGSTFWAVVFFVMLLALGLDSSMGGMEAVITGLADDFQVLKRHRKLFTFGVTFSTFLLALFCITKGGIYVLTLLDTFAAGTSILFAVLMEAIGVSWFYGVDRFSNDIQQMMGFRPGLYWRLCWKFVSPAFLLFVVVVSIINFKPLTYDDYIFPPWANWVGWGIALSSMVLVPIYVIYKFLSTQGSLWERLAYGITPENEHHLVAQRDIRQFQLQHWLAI
Chain of Voltage-gated inwardly rectifying potassium channel KCNH2 (Q12809 whole entry): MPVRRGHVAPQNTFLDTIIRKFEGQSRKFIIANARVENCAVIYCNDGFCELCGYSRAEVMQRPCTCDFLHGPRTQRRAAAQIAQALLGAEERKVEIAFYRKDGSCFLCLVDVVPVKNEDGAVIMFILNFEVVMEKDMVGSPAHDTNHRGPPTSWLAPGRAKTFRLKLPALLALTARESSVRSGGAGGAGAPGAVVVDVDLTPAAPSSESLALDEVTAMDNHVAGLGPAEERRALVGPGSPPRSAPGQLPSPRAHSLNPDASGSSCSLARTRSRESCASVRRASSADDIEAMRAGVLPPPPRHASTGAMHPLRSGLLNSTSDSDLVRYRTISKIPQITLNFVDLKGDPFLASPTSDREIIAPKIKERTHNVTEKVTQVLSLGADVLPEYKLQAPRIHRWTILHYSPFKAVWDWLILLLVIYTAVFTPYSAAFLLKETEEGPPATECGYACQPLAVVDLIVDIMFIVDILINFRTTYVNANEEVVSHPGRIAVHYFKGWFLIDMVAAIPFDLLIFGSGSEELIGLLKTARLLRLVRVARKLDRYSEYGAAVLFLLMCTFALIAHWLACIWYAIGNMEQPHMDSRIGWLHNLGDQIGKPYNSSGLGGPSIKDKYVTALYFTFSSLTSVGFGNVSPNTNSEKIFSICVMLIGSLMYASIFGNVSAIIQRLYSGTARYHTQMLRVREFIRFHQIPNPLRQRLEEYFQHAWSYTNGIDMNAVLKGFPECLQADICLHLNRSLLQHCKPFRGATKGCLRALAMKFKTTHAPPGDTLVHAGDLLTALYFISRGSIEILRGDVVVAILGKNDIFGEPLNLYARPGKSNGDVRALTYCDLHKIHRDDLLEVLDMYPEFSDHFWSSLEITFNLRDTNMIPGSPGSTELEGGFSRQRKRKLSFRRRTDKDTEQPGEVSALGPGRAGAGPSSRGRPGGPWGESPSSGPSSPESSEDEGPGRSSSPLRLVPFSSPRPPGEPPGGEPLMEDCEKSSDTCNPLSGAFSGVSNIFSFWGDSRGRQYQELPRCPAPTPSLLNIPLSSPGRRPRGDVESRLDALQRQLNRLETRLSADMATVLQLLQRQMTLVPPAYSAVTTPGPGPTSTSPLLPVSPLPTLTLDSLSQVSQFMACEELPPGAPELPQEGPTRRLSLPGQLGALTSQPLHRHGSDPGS

Regarding `C/C=C/C[C@@H](C)[C@@H](O)[C@H]1C(=O)N[C@@H](CC)C(=O)N(C)CC(=O)N(C)[C@@H](CC(C)C)C(=O)N[C@@H](C(C)C)C(=O)N(C)[C@@H](CC(C)C)C(=O)N[C@@H](C)C(=O)N[C@H](C)C(=O)N(C)[C@@H](CC(C)C)C(=O)N(C)[C@@H](CC(C)C)C(=O)N(C)[C@@H](C(C)C)C(=O)N1C` [CYCLOSPORINE], the Activity in the data set with Oryctolagus cuniculus [1] amounted to 32.6%.

Turning to `COc1ccc(/C=C/C(=O)Nc2cccc(Cl)c2)cc1O`, the inhibition entry in the data set filed under Mus musculus [2], in the data set filed under Mus musculus [3], in the data set filed under Mus musculus [4] and in the data set filed under Mus musculus [5] was “Active” in each case. Moreover, the inhibition in [6] is more than 50%.

`O=C(/C=C/c1ccc(F)c(O)c1)Nc1cccc2ccccc12`: the concentration at 5 min in data set [7] came out at 4800 nM. The Activity entry is “Non-toxic” in the data set with Rattus norvegicus [8]; 108.4 µM in the data set with Mus musculus [12]; “Non-toxic” in the data set on Rattus norvegicus [13]; “Non-toxic” in the data set on Rattus norvegicus [14]; “Not Active” in data set [15]; “Non-toxic” in the data set on Rattus norvegicus [16]. Moreover, the Activity in the data set on Oryctolagus cuniculus [19] stood at 30.9%. In data set [9], the half-life came to 30 min. Further, the inhibition result in the data set listed under Mus musculus [10] is “Dose-dependent effect”. In the data set filed under Mus musculus [11], the INH was found to be 125 µM. For the same molecule, in [17], the concentration at 4 h was 20 nM. Besides, the inhibition entry in the data set filed under Mus musculus [18] is “Active”.

(Values after ChEMBL document CHEMBL3286316, “Cinnamic anilides as new mitochondrial permeability transition pore inhibitors endowed with ischemia-reperfusion injury protective effect in vivo” (J Med Chem, 2014).)
